# Activity calls are given as the source filed them. The rule behind the calls is not given here.
# Key:
# MCF7 [1] = test: Growth stimulation of estrogen-deficient human MCF7 cells at 0.01 to 10 uM after 72 hrs by MTT assay; assay type: functional, cell-based
# Summary of the method: (§1)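 MCF-7 cells plated at 8000/well in phenol red-free MEM with 1 µg/mL insulin and 5% DCC-FBS (estrogen-free). Compounds up to 10 µM (0.01–10 µM), or DMSO vehicle at 0.1% final, added 24 h after plating. MTT conversion read 72 h later at 550 and 690 nm (reference), as % of vehicle. […] Three independent experiments in triplicate.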
# MCF7 [2] = test: Antiproliferative activity against estrogen-deficient human MCF7 cells at 1 uM after 72 hrs by MTT assay relative to untreated vehicle control; assay type: functional; summary of the method: as §1
# MDA-MB-231 [3] = test: Antiproliferative activity against ERalpha-deficient human MDA-MB-231 cells assessed as inhibition of cell proliferation at 1 uM after 72 hrs by MTT assay; assay type: functional, cell-based
# Summary of the method: (§2)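 MDA-MB-231 breast adenocarcinoma cells in phenol red-free MEM with 1 µg/mL insulin and 5% dextran-coated charcoal-treated FBS. Compound added 24 h after plating, DMSO vehicle at 0.1% final. Viable cells read 72 h later as MTT-formazan absorbance, 550 minus 690 nm reference, expressed as % of vehicle-treated cells.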
# MCF7 [4] = test: Antiproliferative activity against estrogen-deficient human MCF7 cells at 10 uM after 72 hrs by MTT assay relative to untreated vehicle control; assay type: functional; summary of the method: as §1
# MCF7 [5] = test: Growth stimulation of human MCF7:D5L cells co-expressing ERE assessed as increase in viable cell number by MTT assay; assay type: functional, cell-based
# Ishikawa [6] = test: Inhibition of estradiol-stimulated cell proliferation of human Ishikawa cells at 10 uM after 72 hrs by MTT assay; assay type: functional, cell-based
# [7] = Estrogenic activity at estrogen receptor in human Ishikawa cells assessed as induction of alkaline phosphatase expression after 72 hrs by microplate reader; assay type: cell-based
# Summary of the method: (§3)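 Ishikawa cells plated at 12,000/well in phenol red-free MEM, 1 µg/mL insulin, 5% DCC-FBS. Compounds up to 10 µM, or DMSO (0.1% final), added 24 h after plating. Alkaline phosphatase activity read 72 h later on a plate reader, as % of vehicle-treated cells. […] Three independent experiments in triplicate.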
# Ishikawa [8] = test: Estrogenic activity at estrogen receptor in human Ishikawa cells assessed as induction of alkaline phosphatase expression at 10 uM after 72 hrs by microplate reader relative to untreated vehicle control; assay type: cell-based; summary of the method: as §3
# MDA-MB-231 [9] = test: Antiproliferative activity against ERalpha-deficient human MDA-MB-231 cells assessed as inhibition of cell proliferation at 10 uM after 72 hrs by MTT assay; assay type: functional; conditions: MDA-MB-231, 72 h; summary of the method: as §2
# Homo sapiens [10] = organism: Homo sapiens; test: Estrogenic activity at estrogen receptor in human MCF7:D5L cells co-expressing ERE assessed as induction of luciferase gene expression at 10 micoM after 16 hrs by microplate reader relative to untreated vehicle control; assay type: cell-based
# Summary of the method: (§4)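 MCF-7:D5L cells (MCF-7 stably carrying ERE-driven luciferase reporter) plated at 12,000/well in phenol red-free MEM with 1 µg/mL insulin and 5% DCC-FBS. Compounds up to 10 µM, or DMSO (0.1% final), added 72 h after plating. Luciferase read 16 h later, as % of vehicle. Three independent experiments in triplicate.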
# Ishikawa [11] = test: Inhibition of estradiol-stimulated cell proliferation of human Ishikawa cells at 1 uM after 72 hrs by MTT assay; assay type: functional, cell-based
# Homo sapiens [12] = organism: Homo sapiens; test: Estrogenic activity at estrogen receptor in human MCF7:D5L cells co-expressing ERE assessed as induction of luciferase gene expression at 1 micoM after 16 hrs by microplate reader relative to untreated vehicle control; assay type: cell-based; summary of the method: as §4
# Ishikawa [13] = test: Estrogenic activity at estrogen receptor in human Ishikawa cells assessed as induction of alkaline phosphatase expression at 1 uM after 72 hrs by microplate reader relative to untreated vehicle control; assay type: cell-based; summary of the method: as §3
# [14] = Estrogenic activity at estrogen receptor in human MCF7:D5L cells co-expressing ERE assessed as induction of luciferase gene expression after 16 hrs by microplate reader; assay type: cell-based; summary of the method: as §4
# Ishikawa [15] = test: Growth stimulation of human Ishikawa cells at 10 uM after 72 hrs by MTT assay; assay type: functional, cell-based
# MCF7 [16] = test: Stimulation of proliferation of estrogen-deficient human MCF7 cells after 72 hrs by MTT assay; conditions: MCF7, 72 h
# MCF7 [17] = test: Antiproliferative activity against estrogen-deficient human MCF7 cells after 72 hrs by MTT assay; assay type: functional, cell-based; conditions: MCF7, 72 h; summary of the method: as §1
# Homo sapiens [18] = organism: Homo sapiens; test: Estrogenic activity at estrogen receptor in human MCF7:D5L cells co-expressing ERE assessed as induction of luciferase gene expression at => 0.1 nM after 16 hrs by microplate reader in presence of 100 nM ER destabilizer fulvestrant; assay type: cell-based
# Summary of the method: (§5)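 Separate wells received 100 nM PPT, or 100 nM MPP with or without 100 nM DPN, added 72 h after plating. Luciferase measured 16 h later relative to vehicle. Mean ± SEM, three experiments in triplicate; t-test vs vehicle.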
# Ishikawa [19] = test: Estrogenic activity at estrogen receptor in human Ishikawa cells assessed as induction of alkaline phosphatase expression at => 0.1 nM after 72 hrs by microplate reader relative to untreated vehicle control in presence of 100 nM ER destabilizer fulvestrant; assay type: cell-based
# Summary of the method: (§6)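 Separate wells received 100 nM PPT, or 100 nM MPP with or without 100 nM DPN. AlkP activity read 72 h after dosing, relative to vehicle. Mean ± SEM of three experiments in triplicate; t-test vs vehicle.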
# Homo sapiens [20] = organism: Homo sapiens; test: Estrogenic activity at estrogen receptor in human MCF7:D5L cells co-expressing ERE assessed as induction of luciferase gene expression at 100 nM after 16 hrs by microplate reader in presence of 100 nM ERalpha antagonist MPP; assay type: functional, cell-based; summary of the method: as §5
# Homo sapiens [21] = organism: Homo sapiens; test: Estrogenic activity at estrogen receptor in human MCF7:D5L cells co-expressing ERE assessed as induction of luciferase gene expression at 100 nM after 16 hrs by microplate reader relative to untreated vehicle control; assay type: cell-based; summary of the method: as §5
# [22] = Estrogenic activity at estrogen receptor in human Ishikawa cells assessed as induction of alkaline phosphatase expression at 100 nM after 72 hrs by microplate reader relative to estradiol in presence of 100 nM ERalpha antagonist MPP; assay type: functional; summary of the method: as §6
# Ishikawa [23] = test: Estrogenic activity at estrogen receptor in human Ishikawa cells assessed as induction of alkaline phosphatase expression at 100 nM after 72 hrs by microplate reader; assay type: cell-based; summary of the method: as §6
SMILES,EC50 [7],EC50 [14],EC50 (MCF7 [16]),Activity (MCF7 [1]),Efficacy (MCF7 [2]),Efficacy (MCF7 [4]),Activity (MCF7 [5]),Efficacy (Ishikawa [8]),Efficacy (Homo sapiens [10]),Efficacy (Homo sapiens [12]),Efficacy (Ishikawa [13]),also measured
CCCCCCCCCCCNC(=O)Oc1cc(O)c2c(=O)c(-c3ccc(OC)cc3)coc2c1,1700 nM,320 nM,–,inactive,117%,108%,inactive,375%,803%,524%,203%,inhibition (MDA-MB-231 [3]): inactive; inhibition (Ishikawa [6]): Active; inhibition at 10 µM (MDA-MB-231 [9]): 21%; inhibition (Ishikawa [11]): Active
COc1ccc(-c2coc3cc(OC(=O)CCl)cc(O)c3c2=O)cc1,470 nM,140 nM,550 nM,Active,152%,155%,inactive,354%,1310%,823%,314%,–
C[C@]12CC[C@@H]3c4ccc(O)cc4CC[C@H]3[C@@H]1CC[C@@H]2O [ESTRADIOL],0.0246 nM,0.0196 nM,–,–,185%,185%,–,440%,402%,402%,440%,EC50 (MCF7 [17]): 0.0064 nM; Activity (Homo sapiens [18]): inactive; Activity (Ishikawa [19]): inactive
CCCc1c(-c2ccc(O)cc2)nn(-c2ccc(O)cc2)c1-c1ccc(O)cc1 [PROPYLPYRAZOLETRIOL],–,–,–,–,–,–,–,–,–,–,–,Activity (Homo sapiens [20]): inactive; Activity (Homo sapiens [21]): Active; Activity [22]: 70%; Activity (Ishikawa [23]): Active

# More lines, main results first:
EC50 [7],EC50 [14],EC50 (MCF7 [16]),SMILES,Activity (MCF7 [1]),Efficacy (MCF7 [2]),Efficacy (MCF7 [4]),Activity (MCF7 [5]),Efficacy (Ishikawa [8]),Efficacy (Homo sapiens [10]),Efficacy (Homo sapiens [12]),Efficacy (Ishikawa [13]),also measured
420 nM,300 nM,210 nM,COc1ccc(-c2coc3cc(O)cc(O)c3c2=O)cc1 [BIOCHANIN],Active,161%,167%,–,309%,733%,490%,310%,Activity (Ishikawa [15]): Active
660 nM,140 nM,680 nM,COc1ccc(-c2coc3cc(OC(=O)NCCCl)cc(O)c3c2=O)cc1,Active,139%,166%,inactive,445%,1140%,635%,295%,–
520 nM,180 nM,280 nM,COc1ccc(-c2coc3cc(OC(=O)CBr)cc(O)c3c2=O)cc1,Active,156%,154%,inactive,387%,1320%,584%,332%,–
620 nM,220 nM,420 nM,COc1ccc(-c2coc3cc(OC(=O)NCCBr)cc(O)c3c2=O)cc1,Active,151%,145%,inactive,440%,1050%,531%,302%,–
